Results: ChEMBL document CHEMBL1138907, “Synthesis, hydrolyses and dermal delivery of N-alkyl-N-alkyloxycarbonylaminomethyl (NANAOCAM) derivatives of phenol, imide and thiol containing drugs” (Bioorg Med Chem Lett, 2006)
≈ marks a conversion by molar mass, not a printed value.

Assays:
[1] = Half life of the compound; type: ADME
Outline: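 Hydrolysis in aqueous buffer, followed by UV absorbance in a cuvette at about 10^-5 M final substrate. For the phenol derivatives, runs were at 46 °C in pH 8.8 buffer because hydrolysis at 32 °C was too slow. Half-lives were taken from plots of log(A∞ − At), or its negative, versus time.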

[2] = Dissociation constant, pKa of the compound; type: physicochemical
[3] = Ratio for partition coefficient, log K in IPM to buffer at pH 4; type: physicochemical; details: IPM/pH 4.0 buffer
[4] = Aqueous solubility of the compound; type: physicochemical; details: water
[5] = Solubility in IPM; type: physicochemical

| half-life [1] [h] | pKa [2] | log K [3] | solubility [4] [µM] | solubility ([5]; IPM, read-out: Solubility) [µM] | solubility [5] [µM] | SMILES |
| --- | --- | --- | --- | --- | --- | --- |
| 0.00367 | 5.03 |  |  |  |  | COC(=O)N(C)COC(=O)c1ccc(N(C)C)cc1 |
| 3.15 | 8.05 |  |  |  |  | COC(=O)N(C)COc1ccc(C(C)=O)cc1 |
| 0.317 | 7.5 | 0.03 | 1450 (≈ 367 µg/mL) | 1350 (≈ 342 µg/mL) |  | COC(=O)N(C)CSc1[nH]cnc2ncnc1-2 |
| 4.83 | 8.47 |  |  |  |  | COC(=O)c1ccc(OCN(C)C(=O)OC)cc1 |
| 2.48 | 7.95 |  |  |  |  | COC(=O)N(C)COc1ccc(C#N)cc1 |
| > 24 |  |  |  |  |  | CCOC(=O)c1ccc(N(COc2ccc([N+](=O)[O-])cc2)C(=O)OC)cc1 |
| 6.67 |  |  |  |  |  | COC(=O)N(COc1ccc([N+](=O)[O-])cc1)c1ccc(OC)cc1 |
| 60 | 9.5 | -0.45 | 45700 (≈ 11500 µg/mL) | 14100 (≈ 3560 µg/mL) |  | COC(=O)N(C)COc1ccc(NC(C)=O)cc1 |
| 0.367 | 7.14 |  |  |  |  | COC(=O)N(C)COc1ccc([N+](=O)[O-])cc1 |
| 1.25 | 7.66 |  |  |  |  | COC(=O)N(C)COc1ccc(C=O)cc1 |
| 0.2 | 6.79 |  |  |  |  | COC(=O)N(C)COc1ccccc1C=O |
| 7 | 8.6 | -0.04 | 9330 (≈ 2620 µg/mL) | 2690 (≈ 757 µg/mL) |  | COC(=O)N(C)Cn1cnc2c1c(=O)n(C)c(=O)n2C |
| 8.65 |  |  |  |  |  | COC(=O)N(COc1ccc([N+](=O)[O-])cc1)c1ccccc1 |
|  |  | -1.72 | 100000 (≈ 15100 µg/mL) |  | 1910 (≈ 289 µg/mL) | CC(=O)Nc1ccc(O)cc1 [ACETAMINOPHEN] |
|  |  | -1.75 | 1120 (≈ 170 µg/mL) | 20 (≈ 3.04 µg/mL) |  | Sc1ncnc2nc[nH]c12 [MERCAPTOPURINE ANHYDROUS] |

| SMILES | half-life [1] [h] | pKa [2] | log K [3] | solubility [4] [µM] | solubility ([5]; IPM, read-out: Solubility) [µM] | solubility [5] [µM] |
| --- | --- | --- | --- | --- | --- | --- |
| Cn1c(=O)c2[nH]cnc2n(C)c1=O.O [THEOPHYLLINE] |  |  | -0.51 | 46000 | 340 |  |
